The nature of data set [1]: Half-life evaluated in 0.1 M phosphate buffer, 37 degree Centigrade. The class given is ADME. In a few lines:
(§1)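 Decomposition was followed in aqueous solution. Rate constants and half-lives were calculated assuming apparent first-order kinetics.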

The test system of data set [2] is Mus musculus. The experiment in a line: Increase in life span was tested after administration of single ip dose at 200 mg/kg (0.8 mmol/kg) in L1210 leukemia in mice; Toxic. Type of data set: toxicity, organism-based. The arrangement: dose 200 mg/kg, route intraperitoneal. Conditions: in vivo. The gist of the method: (§2)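 L1210 leukemia-bearing mice got a single ip dose on the first day after transplantation. Read-out was median survival in days, treated (T) versus control (C). %ILS = (T − C)/C × 100. Doses are given in both mg/kg and mmol/kg; "tox" marks doses that were toxic.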

Data set [3] relates to Mus musculus. Put plainly: Increase in life span was tested after administration of single maximal effective ip dose at 100 mg/kg (0.4 mmol/kg) in L1210 leukemia in mice. As to conditions: route intraperitoneal. Type of data set: functional. The gist of the method: as §2
The nature of data set [4]: Rate constant at a concentration of 2.54M*10e-3 was determined. Type of data set: ADME. In a few lines:
as §1

The subject of data set [5] is Mus musculus. The experiment in a line: Increase in life span was tested after administration of single ip dose at 40 mg/kg (0.16 mmol/kg) in L1210 leukemia mice; Toxic. Type of data set: toxicity, organism-based. Further details: dose 40 mg/kg, route intraperitoneal. Conditions: in vivo. The gist of the method:
as §2

In data set [6] the test system is Mus musculus. The experiment in a line: Increase in life span was tested after administration of single maximal effective ip dose at 20 mg/kg (0.08 mmol/kg) in L1210 leukemia mice. As to conditions: route intraperitoneal. Type of data set: functional. In a few lines: as §2
Data set [7] relates to Mus musculus. The experiment in a line: Increase in life span was tested after administration of single ip dose at 38 mg/kg (0.21 mmol/kg) in L1210 leukemia in mice; Toxic. Type of data set: toxicity, organism-based. Further details: dose 38 mg/kg, route intraperitoneal. As to conditions: in vivo. The gist of the method: as §2
In data set [8] the test system is Mus musculus. Put plainly: Increase in life span was tested after administration of single maximal effective ip dose at 20 mg/kg (0.11 mmol/kg) in L1210 leukemia in mice. The class given is functional. Conditions: route intraperitoneal. In a few lines:
as §2

What is called half-life is how long it takes for the measured level to halve. The low end stands for rapid decline, the high end for slow decline. The term ILS denotes the gain in survival time of treated over control animals, in per cent. Read a high ILS as much gain in survival.

As to `NC(=O)C1CCCN1C(=O)N(CCCl)N=O` (stereo not given), the half-life in data set [1] was 4.26 h. Also, in the data set with Mus musculus [2], the ILS entry is “Toxic”. This compound also came in with an ILS at 100 mg/kg with Mus musculus [3] of 420%. The compound also yielded a k in data set [4] of 0.00274 min⁻¹.

With `CC(C)C(NC(=O)N(CCCl)N=O)C(N)=O` (stereo not given), the half-life in data set [1] amounted to 0.258 h. Further, the ILS result in the data set on Mus musculus [5] was “Toxic”. In the data set on Mus musculus [6], this compound showed an ILS at 20 mg/kg of 212%. The k in data set [4] worked out at 0.0452 min⁻¹.

As for `O=NN(CCCl)C(=O)NCCCl` [CARMUSTINE], the ILS entry in the data set with Mus musculus [7] is given as “Toxic”. This compound also came in with an ILS at 20 mg/kg in the data set on Mus musculus [8] of 115%.
